Screening data deposited in PubChem by several laboratories.
ADAM10 inh = human ADAM10 inhibitors, primary screen, biochemical, QFRET, HTS. inhibition, % at 7 µM. Disintegrin and metalloproteinase domain-containing protein 10 (Homo sapiens), O14672. 370,000 compounds, 0.62% hits. AID 720582, 2013. recombinant ADAM10, EDANS/DABCYL FRET peptide cleavage, 3 h;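 active means inhibition above a per-campaign cutoff equal to the mean of compounds falling between control-based bounds plus 3 SD, cut at about 20% in these data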;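 further: 0% = DMSO wells while the 100% control is not disclosed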
Target sequence (O14672 214-748 limits assumed): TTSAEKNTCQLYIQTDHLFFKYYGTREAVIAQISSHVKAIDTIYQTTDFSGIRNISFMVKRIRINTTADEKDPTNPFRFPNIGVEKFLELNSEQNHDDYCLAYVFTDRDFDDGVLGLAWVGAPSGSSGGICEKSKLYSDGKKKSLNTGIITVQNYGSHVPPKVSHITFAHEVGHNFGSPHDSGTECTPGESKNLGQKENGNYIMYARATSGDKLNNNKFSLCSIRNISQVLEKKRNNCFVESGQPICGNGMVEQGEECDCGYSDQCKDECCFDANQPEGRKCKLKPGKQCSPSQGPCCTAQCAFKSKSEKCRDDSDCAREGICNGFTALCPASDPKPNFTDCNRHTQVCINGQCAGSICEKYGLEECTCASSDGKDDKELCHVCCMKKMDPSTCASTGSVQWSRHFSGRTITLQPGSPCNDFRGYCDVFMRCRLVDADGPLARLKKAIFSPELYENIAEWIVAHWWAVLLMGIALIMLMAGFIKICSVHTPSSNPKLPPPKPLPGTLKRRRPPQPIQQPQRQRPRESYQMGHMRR
GRIN3A LBD mod = binders of NR3A ligand-binding domain, primary screen, biophysical, differential scanning fluorimetry, uHTS | Glutamate receptor ionotropic, NMDA 3A (GRIN3A) ligand-binding domain | NR3A LBD differential scanning fluorimetry, Tm shift; 0% = protein alone, 100% = glycine-bound protein | Tm shift relative to glycine control, % at 25 µM | 340,000 compounds, 2.5% hits | AID 1259313, 2017;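 active means melting temperature shift of at least 10% of the positive control shift, at one fixed dose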
MT1-MMP act inh = blockers of MT1-MMP proenzyme processing, primary screen, HT1080 RFP-PRO-GFP cells, GFP/RFP fluorescence; GFP/RFP ratio change, % at 20 µM; 360,000 compounds, 0.061% hits; GFP/RFP ratio fluorescence, overnight; percent of plate control window, DMSO zero;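 active means GFP/RFP ratio change of at least 30% with cell ATP level not reduced by more than half and red fluorescence within 50% of control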
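Test system: HT1080 cells expressing an RFP-PRO-GFP fluorescent reporter construct / Compound dosing: single-point 20 µM compound, 1% DMSO / Schedule: cells overnight before dosing, compound overnight, 37 °C, 5% CO2 / Evaluation: GFP/RFP fluorescence ratio / Control set: DMSO and RFP-L50D-GFP cell wells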
ADAM17 inh = ADAM17 inhibitors, primary screen, biochemical, QFRET; recombinant ADAM17, EDANS/DABCYL FRET peptide cleavage; inhibition, % at 6.95 µM; 370,000 compounds, 0.83% hits;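 active means inhibition above the mean of compounds lying between control limits plus 3 SD, set per campaign, cut at about 8.5% in these data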;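 further: 0% = DMSO-only wells as the low control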
SKN-1 block = suppressors of acrylamide-induced Pgst-4::GFP reporter in worms, primary screen, SKN-1 inhibitor project, whole organism, uHTS, GFP/RFP fluorescence ratio, strain VP596. C. elegans VP596 Pgst-4::GFP/RFP ratio, 24 h. inhibition, % at 21.8 µM. 360,000 compounds, 0.49% hits;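 active means interference check ratio from 0.5 to 1.5 plus GFP to RFP signal ratio inhibition reaching or exceeding a fixed threshold, cut at about 30% in these data, passing the limit was not always enough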
MPTP inh = mitochondrial permeability transition pore inhibitors, primary screen, biochemical, isolated mouse mitochondria, absorbance; Ca2+ swelling absorbance, 30 min; inhibition, % at 10 µM; 360,000 compounds, 1.4% hits; AID 602449, 2012;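 active means inhibition of 50% or more, scaled per plate between neutral and stimulator controls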;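 further: 0% = DMSO wells given calcium and 100% = 1 mM EGTA wells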
ADAM10 counter = ADAM10 inhibitors, counter-screen for ADAM17 exosite inhibitor project, biochemical, FRET, human ADAM10. shares compounds with ADAM17 inh. recombinant ADAM10, EDANS/DABCYL FRET peptide cleavage, 3 h. inhibition, % at 6.95 µM. 2,900 compounds, 47% hits. AID 743256, 2014;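 active means mean inhibition over the triplicate runs exceeds the activity threshold set in the earlier primary screen, cut at about 20% in these data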;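 further: 0% = DMSO wells and 100% = marimastat wells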
ADAM17 confirm = ADAM17 inhibitors, hit retest, confirmation, biochemical, QFRET peptide cleavage; recombinant ADAM17, EDANS/DABCYL QFRET peptide cleavage; inhibition, % at 6.95 µM; shares compounds with ADAM17 inh; 2,900 compounds, 65% hits;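 active means mean inhibition across replicates above the hit cutoff set in the primary screen, cut at about 8.5% in these data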;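 further: 0% = DMSO wells and 100% = marimastat wells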
* hit, by the source's call; . = not tested or not shown. Most compounds without a hit are left out; they make up all but 4.7% or so of the library.

SMILES	ADAM10 inh	GRIN3A LBD mod	MT1-MMP act inh	ADAM17 inh	SKN-1 block	MPTP inh	ADAM10 counter	ADAM17 confirm
CC(C)(C)OC(=O)N(Cc1ccccc1)Cc1ccccc1OCc1ccc(NC(=O)C2CCC2)cc1	8.3	-0.3	-5.8	13.1*	-1.1	0.2	12.9	11.0*
COc1ccc(C(=O)c2c[nH]c3ccccc23)cc1	12.9	-2.5	-4.1	11.2*	11.3	-5.9	-1.6	0.7
CN(C(=O)c1ccc(NC(=O)Cc2cccc(NC(=O)C3CCCN(S(=O)(=O)c4cccc([N+](=O)[O-])c4)C3)c2)cc1)C1CC1 (configuration not stated)	-8.3	8.6	2.8	4.3	12.0	-1.6	.	.
Cc1nn(C)c(Cl)c1C(=O)NCC(=O)O	0.0	-0.1	0.4	0.7	8.7	-2.6	.	.
CC1=CC2=NC(=O)/C(=C\c3cccn3CCOc3cccc(C)c3)C(=N)N2O1	8.9	-3.9	-13.9	8.7*	15.8	3.2	5.7	7.3
Clc1ccc(OCc2nc(-c3ccccn3)n[nH]2)cc1	7.0	-8.2	6.4	9.4*	-10.1	2.3	5.4	4.3
CNC(=S)Nc1ccc(OC(F)(F)F)cc1	-1.7	-2.4	1.3	-1.4	-2.7	41.7	.	.
COc1ccc(CN(C(=O)c2oc3cc(C)c(C)cc3c2C)C2CCS(=O)(=O)C2)cc1OC (configuration not stated)	5.8	-2.3	-5.4	9.7*	2.5	0.0	12.8	9.4*
Cn1nc(-c2ccccc2)c(CSc2ccccc2)c1Cl	7.4	1.2	8.4	9.3*	15.9	1.9	12.7	9.3*
C/C=C/C(=O)Nc1nnc(C2CCCCC2)s1	-4.9	1.2	1.6	-3.0	1.8	-0.2	.	.
Cc1ccc(NC(=O)CNC(=O)CC23CC4CC(CC(C4)C2)C3)c(O)c1	1.4	-0.1	-1.0	15.9*	14.0	0.0	4.4	6.2
COC(=O)[C@]12C[C@H](CC(=O)NCc3cccc4ccccc34)C(=O)N(Cc3cccc4ccccc34)C1=C[C@H](C(C)C)O[C@@H]2C1CC1	13.3	.	.	7.2	.	.	.	.
Fc1ccccc1Cn1nnc2c(-n3ccnc3)ncnc21	9.7	-0.7	-4.3	8.7*	-13.2	0.8	-7.6	-0.4
COc1cc(OC)cc(N(C(=O)C2COc3ccccc3O2)C(C(=O)NC2CCCCC2)c2ccc(O)cc2)c1 (configuration not stated)	15.2	-1.9	-50.6	11.1*	-9.5	-1.1	15.0	10.0*
CCc1ccccc1NC(=O)CSc1ccsc1[N+](=O)[O-]	-6.5	-0.8	-5.9	-3.5	-8.5	1.1	.	.
Cc1ccc(S(=O)(=O)NCCC(c2ccc(F)cc2)c2ccco2)cc1 (configuration not stated)	14.9	-6.7	-6.5	9.7*	-0.1	15.3	20.7*	12.3*
CCCCCCN1C[C@H](n2cc(C3CC3)nn2)[C@@H](O)C[C@@H]1c1ccc(C)cc1	13.2	.	-2.6	15.2*	0.1	-0.8	16.6	8.5
